Results published in PubChem BioAssay AID2805 (Sanford-Burnham Center for Chemical Genomics, 2010).
The campaign covered roughly 330,000 compounds. About 780 (0.24%) were called active. This excerpt belongs to a sample that is enriched for actives. A number with no mark means an inactive call.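 The calls were made as follows: active = activation factor of at least 2 at 20 µM; inactive = the rest.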

Test system: intestinal alkaline phosphatase [Mus musculus]
Assay: mouse intestinal phosphatase enzyme activation – biochemical, luminescence, uHTS, primary screen (AID 2805)
Settings: muIAP, CDP-Star luminescence, 30 min; at 10 µM; active compounds read high; 1 = vehicle-only enzyme signal, 0 = enzyme-free wells
In short: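 System: Mouse IAP enzyme | Also added: CDP-Star substrate | Dosing: Compounds dispensed in DMSO | Schedule: 30 min enzyme-substrate-compound incubation at room temperature | Technique: Chemiluminescence readout | Control set: DMSO-only wells and no-enzyme negative control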

SMILES | activation factor
Cc1c(Cl)cccc1NC(=S)NCc1ccc2c(c1)OCO2 | 1.41
c1ccc(-c2cc3c(NCC4COc5ccccc5O4)ncnc3s2)cc1 (stereo not given) | 2.05 (active)
O=C(Nc1cccc(-c2cccc(Cl)c2)c1)C1CCN(C2CCC2)CC1 | 6.17 (active)
CCN(CC)N=Nc1cccc(NC(C)=O)c1 | 0.943
COc1ccc(-n2nc(C(=O)NCC(=O)N3CCN(c4ccccc4OC)CC3)c3ccccc3c2=O)c(OC)c1 | 1.03
O=C1CCC([N+](=O)[O-])C(c2ccccc2Br)N1 (stereo not given) | 1.03
O=C(O)c1cc(S(=O)(=O)Nc2ccc3cn[nH]c3c2)ccc1Br | 0.965
C#CCOCCOCCOCCNc1nc(N2CCN(C(=O)CCCCCCCCCCNC(=O)[C@H](CCCCN)n3cc(C)nn3)CC2)nc(N2CCN(C(=O)CCCCCCCCCCNC(=O)[C@H](CO)n3cc(CCCSC)nn3)CC2)n1 | 1.29
Cc1cc(Nc2ccc(Br)cc2F)n2ncnc2n1 | 0.862
C#CCOCCOCCOCCNc1nc(N2CCN(C(=O)Cn3cc(CCCCN)nn3)CC2)nc(N2CCN(C(=O)[C@H](CCCCN)n3cc(CCC(=O)O)nn3)CC2)n1 | 0.948
COc1ccc(NC(=O)c2cn(-c3ccccc3)nc2SC)cc1 | 3.32 (active)
CCc1ccc(NC(=O)NC(C)c2ccc3c(c2)OCO3)cc1 (stereo not given) | 2.38 (active)
Cc1c(C(C)(C)O)[nH]c2ccc(C#N)cc12 | 1.11
Cc1cccc(C)c1NC(=O)C1(N(C(=O)c2ccccn2)c2ccc(O)cc2)CCCCC1 | 1.01
CN(C)S(=O)(=O)c1cccc(NC(=O)Cc2ccsc2)c1 | 1.06
C#CCOCCOCCOCCNc1nc(N2CCN(C(=O)[C@H](C(C)C)n3cc(CCO)nn3)CC2)nc(N2CCN(C(=O)[C@H]([C@@H](C)CC)n3cc(CCCN=C(N)N)nn3)CC2)n1 | 1
CC1(C)Cc2cccc(OCC(=O)N3CCN(c4ccc([N+](=O)[O-])cc4)CC3)c2O1 | 0.924
CCn1cc(CN2CCC(n3nccc3NC(=O)CCCc3ccccc3)CC2)c(C)n1 | 1.22
COc1cccc(C(=O)NCCSc2ccc(Br)cc2)c1 | 1.14
CC1(C)CC(=O)c2sc(N)nc2C1 | 0.979
S=C(NCc1ccco1)NCc1ccccc1Cl | 1.01
COc1ccc(C(C(=O)NC2CCCC2)N(CCCO)C(=O)Cn2nnc(-c3ccc(C)o3)n2)cc1 (stereo not given) | 1.05
Cc1ccc(NC(=O)Nc2ccccc2)c(Br)c1 | 1.26

SMILES | activation factor
O=C1CCC(C(=O)N2CCC(O)(c3ccccc3)CC2)CN1CCc1ccccc1 (stereo not given) | 0.942
CC1CCCN(C(C(=O)Nc2ccc(C(C)C)cc2)c2ccc3c(c2)OCO3)C1 (stereo not given) | 2.25 (active)
Cc1cc(=O)[nH]c(Nc2cccc(Br)c2)n1 | 1.07
C[C@@H](O)c1nc2ccccc2n1N | 0.944
COC(=O)CNC(=O)c1ccc2c(c1)S(=O)(=O)c1ccccc1C2=O | 1.01
CCn1cc(CN2CCC(C(=O)Nc3cccc(-c4cccc(Cl)c4)c3)CC2)cn1 | 5.15 (active)
O=C(NCc1ccccn1)Nc1ccc(Cl)cc1 | 1.1
N#Cc1c(C(F)(F)F)cc(-c2cccs2)nc1N1CCCCC1 | 1.01
COc1cccc(-c2cccc(NC(=O)C3CCN(C4CCC4)CC3)c2)c1 | 1.01
CCc1ccc(-n2c(SCc3cc(=O)n4cc(Br)ccc4n3)nc3[nH]ncc3c2=O)cc1 | 0.976
CC(C(=O)O)N1C(=O)c2cccc3cccc1c23 (stereo not given) | 1.02
CC(=O)N1CCC(N(C(=O)Nc2ccc(Cl)cc2)C(C)C)CC1 | 1.1
CN(C)S(=O)(=O)c1cccc(NC(=S)NCc2ccc3c(c2)OCO3)c1 | 2.5 (active)
COc1cccc(NC(=O)C2C(c3ccccc3)C2(Cl)Cl)c1 (stereo not given) | 2.76 (active)
CN1CCN(C(CNS(=O)(=O)c2cccs2)c2cccnc2)CC1 (stereo not given) | 0.991
CC(NC(=S)Nc1ccc(S(N)(=O)=O)cc1)c1ccc2c(c1)OCO2 (stereo not given) | 1.52
COCCn1c(C)cc(C(=O)CN2c3cccc4cccc(c34)S2(=O)=O)c1C | 1.06
CCc1nn(CCCC(=O)NC(C)c2ccccc2)c(=O)c2cc3occc3n12 (stereo not given) | 0.908
CN(c1ccccc1)S(=O)(=O)c1cccc(NC(=O)Cc2ccc(Cl)cc2)c1 | 1.55
CC(=O)Nc1ccc(NC(=O)CC2CCCC2)cc1 | 1.03
CCN(C(=O)Cc1nc(N)n[nH]1)C1(C(=O)Nc2ccccc2)CCCCC1 | 1
C#CCOCCOCCOCCNc1nc(N2CCN(C(=O)CCCCCCCCCCNC(=O)[C@H]([C@@H](C)CC)n3cc(CCCCN=C(N)N)nn3)CC2)nc(N2CCN(C(=O)CCCCCCCCCCNC(=O)[C@H](CO)n3cc(CCCSC)nn3)CC2)n1 | 12.7 (active)
CS/C(=C\C(=O)c1ccco1)Nc1ccccc1Cl | 0.883

SMILES | activation factor
CCC(=O)c1ccc(OCC(O)Cn2nc(C)c(C(C)=O)c2C)cc1 (stereo not given) | 0.903
COc1ccc(CCNC(=O)C2CCCN(Cc3nc(-c4cccc(Cl)c4)oc3C)C2)cc1OC (stereo not given) | 0.883
CCNS(=O)(=O)c1ccc(NC(=O)Nc2cccc(C(F)(F)F)c2)cc1 | 2.22 (active)
CC(C)S(=O)(=O)c1csc(NC(=O)Nc2ccc(Cl)cc2)c1Cl | 2.9 (active)
Cc1ccc(C(=O)N/C(=C\c2cn(C)c3ccccc23)C(=O)N2CCN(C)CC2)cc1 | 0.969
CN(CC(=O)N1CCN(c2ccccc2)CC1)S(=O)(=O)c1cccs1 | 0.929
COc1cccc(N(Cc2nnc3n2CCCCC3)C(=O)Nc2ccccc2F)c1 | 1.08
Cc1ccc(C(=O)c2coc3ccc(O)c(CN(C)C)c23)cc1 | 1.09
CCN(C[C@H]1N[C@@](CC)(C(=O)OC)[C@H]2C(=O)N(Cc3ccccc3)C(=O)[C@@H]12)S(=O)(=O)c1ccc(C(F)(F)F)cc1 | 1.06
CCn1nnc2cc(C(=O)Nc3ccc(C(=O)OC(C)C)cc3)ccc21 | 0.97
Cc1ccc(C)c(NC(=S)NNC(=S)Nc2ccc(C(C)C)cc2)c1 | 0.941
CCc1cccc(CC)c1NC(=S)NCc1ccc2[nH]c(C)cc2c1 | 1.06
CCOc1ccc(C(CCc2ccccc2)NC(=O)c2ccc(OC)c(OC)c2)cc1OCC (stereo not given) | 2.15 (active)
CCn1cc(CN2CCC(C(=O)Nc3cccc(-c4cccc(Cl)c4)c3)CC2)c(C)n1 | 3.39 (active)
Cc1ccoc1C(=O)Nc1cccc(Oc2ccccc2)c1 | 0.9
Fc1ccccc1COc1ccccc1CNCc1ccncc1 | 0.935
S=C(NCc1cccs1)Nc1ccc(Cl)cc1 | 1.5
O=C(Nc1ccc(C(=O)N2CCOCC2)cc1)Nc1cccc(C(F)(F)F)c1 | 1.56
CCOC(=O)c1sc(NC(=O)CSc2nc(O)c(Cc3ccccc3)c(=O)[nH]2)nc1C | 0.914
CN(c1cccc(NC(=O)c2ccc(CN3CCc4ccccc4C3)cc2)c1)S(C)(=O)=O | 1.06
CC(=O)c1cc(CN2CCC(C(=O)Nc3cccc(-c4cscn4)c3)CC2)cs1 | 1.08
O=C(NC1CCCC1)C1CCN(C(=O)Nc2cccc(Cl)c2)CC1 | 1.03
CC(C)c1ccc(NC(=S)NC2CC3C=CC2C3)cc1 (stereo not given) | 2.76 (active)

SMILES | activation factor
COc1cc(CN2CCC(n3nccc3NC(=O)CCCc3ccccc3)CC2)ccc1O | 1.47
Cc1cc(=O)n2nc(N3CCCC(C(=O)N4CCN(C)CC4)C3)sc2n1 (stereo not given) | 0.986
O=C(CCn1ccc([N+](=O)[O-])n1)Nc1nccs1 | 1.04
COc1cccc(NC(=O)C2CCCN2C(=O)OCc2ccccc2)c1 (stereo not given) | 0.929
Cc1cc(C)cc(NC(=S)NCCc2c[nH]c3ccccc23)c1 | 1.3
CN(c1cccc(NC(=O)Nc2ccc(Cl)cc2)c1)S(C)(=O)=O | 2.3 (active)
S=c1nccc(-c2cc(Cl)sc2Cl)[nH]1 | 1.08
Cc1cccc(NC(=O)Nc2cccc(Oc3c(F)c(F)c(F)c(F)c3F)c2)c1 | 3.37 (active)
O=C(NCC1COc2ccccc2O1)C1(c2ccccc2)CCCC1 (stereo not given) | 1
CC(NC(=O)Nc1cccc([N+](=O)[O-])c1)c1ccc2c(c1)OCO2 (stereo not given) | 0.95
COc1cc(NC(=O)Nc2ccc(C)cc2)cc([N+](=O)[O-])c1 | 0.983
C=CCOc1cccc(C2NC(=O)c3ccccc3O2)c1 (stereo not given) | 1.01
CCCCCCC12CCC(C(=O)O)(CC1)CC2 | 1.01
Cc1ccccc1N1CCN(CCCN2C(=O)C3CCCCN3C2=O)CC1 (stereo not given) | 1.05
O=C(Cn1cnc2ccccc2c1=O)NCC1COc2ccccc2O1 (stereo not given) | 0.99
COCCNC(=O)CCCN1C(=O)c2ccccc2Sc2ncccc21 | 1.03
Cc1ccc(NC(=S)NCc2ccccc2Cl)c(C)c1 | 1.27
CCOc1ccc(C(CC(=O)O)NC(=O)C23CC4CC(CC(C4)C2)C3)cc1OC (stereo not given) | 1.06
O=C(Nc1ccc2c(c1)OCCO2)C(c1ccc(F)cc1)N1CCCCC1 (stereo not given) | 1.07
CCOc1ccc(C(CC(=O)O)NC(=O)Cc2ccccc2)cc1OC (stereo not given) | 0.993
O=C1C2CCCN2C(=O)N1CCCCN1CCN(c2cccc(C(F)(F)F)c2)CC1 (stereo not given) | 0.942
